According to ChEMBL document CHEMBL4689842, “EUbOPEN Chemogenomics Library wave 1” (2021):

System: Fibroblast
Experiment: Multiplex assay against human fibroblast
Format: toxicity, cell-based
Procedure, shortened: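 At seeding, live cells were stained with Hoechst33342, BioTracker Green Microtubule Cytoskeleton Dye, MitoTracker Red and Annexin V Alexa Fluor 680. After compound addition they were imaged on a CQ1 microscope at 37°C and 5% CO2, and CellPathfinder machine-learning gating sorted them into Hoechst high-intensity objects or normal cells, with normal cells further split into healthy, pyknosed or fragmented nuclei and pyknosed cells into mitotic or apoptotic. Tubulin, mitochondrial-mass and membrane-permeability phenotypes are given as per cents of cells with healthy nuclei.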

[1] = 12 h, 1 µM, compound concentration 1 uM, replicate 1
[2] = 12 h, 1 µM, compound concentration 1 uM, replicate 2
[3] = 12 h, 10 µM, compound concentration 10 uM, replicate 1
[4] = 12 h, 10 µM, compound concentration 10 uM, replicate 2
[5] = 24 h, 1 µM, compound concentration 1 uM, replicate 1
[6] = 24 h, 1 µM, compound concentration 1 uM, replicate 2
[7] = 24 h, 10 µM, compound concentration 10 uM, replicate 1
[8] = 24 h, 10 µM, compound concentration 10 uM, replicate 2

CNC(=O)Nc1ccc2c(c1)[C@@]1(CC2)OC(=O)N(CC(=O)N(Cc2ccc(F)cc2)[C@@H](C)C(F)(F)F)C1=O [A-486]
Population Apoptotic (%) [1]: 68%
Population Fragmented Nuclei (%) [1]: 21%
Population Healthy Nuclei (%) [1]: 60%
Population Hoechst High Intensity Objects (%) [1]: 9%
Population Membrane Permeable-Phenotype (%) [1]: 31%
Population Mitochondria Different-Phenotype (%) [1]: 4%
Population Mitotic Cells (%) [1]: 31%
Population Normal (%) [1]: 90%
Population Pyknosed Nuclei (%) [1]: 18%
Population Tubulin-Different-Phenotype (%) [1]: 55%
Total Cell Count [1]: 291
Population Apoptotic (%) [2]: 75%
Population Fragmented Nuclei (%) [2]: 57%
Population Healthy Nuclei (%) [2]: 21%
Population Hoechst High Intensity Objects (%) [2]: 34%
Population Membrane Permeable-Phenotype (%) [2]: 41%
Population Mitochondria Different-Phenotype (%) [2]: 8%
Population Mitotic Cells (%) [2]: 25%
Population Normal (%) [2]: 65%
Population Pyknosed Nuclei (%) [2]: 21%
Population Tubulin-Different-Phenotype (%) [2]: 91%
Total Cell Count [2]: 87
Population Apoptotic (%) [3]: 55%
Population Fragmented Nuclei (%) [3]: 24%
Population Healthy Nuclei (%) [3]: 61%
Population Hoechst High Intensity Objects (%) [3]: 14%
Population Membrane Permeable-Phenotype (%) [3]: 7%
Population Mitochondria Different-Phenotype (%) [3]: 5%
Population Mitotic Cells (%) [3]: 45%
Population Normal (%) [3]: 85%
Population Pyknosed Nuclei (%) [3]: 14%
Population Tubulin-Different-Phenotype (%) [3]: 7%
Total Cell Count [3]: 160
Population Apoptotic (%) [4]: 33%
Population Fragmented Nuclei (%) [4]: 57%
Population Healthy Nuclei (%) [4]: 37%
Population Hoechst High Intensity Objects (%) [4]: 29%
Population Membrane Permeable-Phenotype (%) [4]: 15%
Population Mitochondria Different-Phenotype (%) [4]: 10%
Population Mitotic Cells (%) [4]: 66%
Population Normal (%) [4]: 70%
Population Pyknosed Nuclei (%) [4]: 5%
Population Tubulin-Different-Phenotype (%) [4]: 45%
Total Cell Count [4]: 77
Population Apoptotic (%) [5]: 56%
Population Fragmented Nuclei (%) [5]: 23%
Population Healthy Nuclei (%) [5]: 59%
Population Hoechst High Intensity Objects (%) [5]: 14%
Population Membrane Permeable-Phenotype (%) [5]: 17%
Population Mitochondria Different-Phenotype (%) [5]: 6%
Population Mitotic Cells (%) [5]: 43%
Population Normal (%) [5]: 85%
Population Pyknosed Nuclei (%) [5]: 17%
Population Tubulin-Different-Phenotype (%) [5]: 46%
Total Cell Count [5]: 300
Population Apoptotic (%) [6]: 71%
Population Fragmented Nuclei (%) [6]: 63%
Population Healthy Nuclei (%) [6]: 23%
Population Hoechst High Intensity Objects (%) [6]: 33%
Population Membrane Permeable-Phenotype (%) [6]: 50%
Population Mitochondria Different-Phenotype (%) [6]: 16%
Population Mitotic Cells (%) [6]: 28%
Population Normal (%) [6]: 66%
Population Pyknosed Nuclei (%) [6]: 13%
Population Tubulin-Different-Phenotype (%) [6]: 66%
Total Cell Count [6]: 78
Population Apoptotic (%) [7]: 60%
Population Fragmented Nuclei (%) [7]: 30%
Population Healthy Nuclei (%) [7]: 53%
Population Hoechst High Intensity Objects (%) [7]: 14%
Population Membrane Permeable-Phenotype (%) [7]: 12%
Population Mitochondria Different-Phenotype (%) [7]: 1%
Population Mitotic Cells (%) [7]: 39%
Population Normal (%) [7]: 85%
Population Pyknosed Nuclei (%) [7]: 15%
Population Tubulin-Different-Phenotype (%) [7]: 8%
Total Cell Count [7]: 177
Population Apoptotic (%) [8]: 100%
Population Fragmented Nuclei (%) [8]: 56%
Population Healthy Nuclei (%) [8]: 40%
Population Hoechst High Intensity Objects (%) [8]: 38%
Population Membrane Permeable-Phenotype (%) [8]: 25%
Population Mitochondria Different-Phenotype (%) [8]: 0%
Population Mitotic Cells (%) [8]: 0%
Population Normal (%) [8]: 61%
Population Pyknosed Nuclei (%) [8]: 4%
Population Tubulin-Different-Phenotype (%) [8]: 10%
Total Cell Count [8]: 81
